ChEMBL document CHEMBL1152331, “seco-Abietane diterpenoids, a phenylethanoid derivative, and antitubercular constituents from Callicarpa pilosissima” (2009)
Values after ≈ are worked out from the molar mass of the structure shown.

tested on: Mycobacterium tuberculosis; test: Antitubercular activity against Mycobacterium tuberculosis H37Rv after 2 weeks; assay type: functional; settings: 336 h
Method in brief: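 Agar proportion method on Middlebrook 7H10 with OADC; compound mixed into agar at 50-56 °C by serial dilution, final 100 to 0.8 µg/mL, poured into quadrant plates. Inoculum in 7H9 broth adjusted to McFarland no. 1, then diluted 10-2; 33 µL per quadrant. Incubated 35 °C, 10% CO2, 2 weeks; MIC read. Ethambutol as positive control.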

Q: How did the MIC turn out when `COc1ccc(-c2oc3cc(OC)c(OC)c(O)c3c(=O)c2OC)cc1O` [CASTICIN] was run?
A: 214 µM (≈ 80.1 µg/mL)

Q: Which MIC does the source give for `CC(C)c1ccc2c(c1)CC[C@H]1C(C)(C)C(=O)CC[C@]21C` here?
A: 148 µM (≈ 42.1 µg/mL)

Q: How did the MIC turn out when `CCCCCCCCCCCCCC(=O)OCCc1ccc(O)cc1` was run?
A: > 300 µM

Q: With `C=C(C)[C@@H]1CCC2=C(CCC(C(C)C)=C2)[C@@]1(C)CCC(=O)OC` as the compound, how does the MIC read?
A: 38 µM (≈ 12 µg/mL)

Q: Which MIC does the source give for `COc1cc([C@H]2OC[C@@H]3C(=O)OC[C@@H]32)cc(OC)c1O` here?
A: 257 µM (≈ 72.1 µg/mL)

Q: `CC[C@H](CC[C@@H](C)[C@H]1CC[C@H]2[C@@H]3CC=C4CC(=O)CC[C@]4(C)[C@H]3CC[C@]12C)C(C)C` [BETA-SITOSTENONE] was tested. Which MIC did it give?
A: > 300 µM

Q: Which MIC does the source give for `C=C(C)[C@@H]1CC=C2C=C(C(C)C)CC[C@]2(O)[C@@]1(C)CCC(=O)O` [9R-HYDROXYCALLICARPIC ACID A] here?
A: 113 µM (≈ 36 µg/mL)

Q: How did the MIC turn out when `C=C(C)[C@@H]1CC=C2C=C(C(C)C)CC[C@@H]2[C@@]1(C)CCC(=O)O` [CALLICARPIC ACID A] was run?
A: 238 µM (≈ 72.1 µg/mL)

Q: With `CC[C@@H](CO)NCCN[C@@H](CC)CO` [ETHAMBUTOL] as the compound, how does the MIC read?
A: 30.6 µM (≈ 6.25 µg/mL)

Q: For `COc1ccc(-c2oc3cc(OC)c(OC)c(OC)c3c(=O)c2OC)cc1OC` [HEXAMETHOXYFLAVONE], which MIC is on record?
A: 179 µM (≈ 72.1 µg/mL)

Q: How did the MIC turn out when `COc1cc2oc(-c3ccc(O)cc3)c(OC)c(=O)c2c(O)c1OC` [PENDULETIN] was run?
A: 157 µM (≈ 54.1 µg/mL)

Q: Which MIC does the source give for `C=C(C)[C@@H]1CCC2=C(C(=O)C=C(C(C)C)C2=O)[C@@]1(C)CCC(=O)O` [CALLICARPIC ACID B] here?
A: 63.6 µM (≈ 21 µg/mL)

Q: With `CCCCCCCCCCCCCCCCCC(=O)O` [STEARIC ACID] as the compound, how does the MIC read?
A: > 300 µM

Q: With `COc1ccc(-c2cc(=O)c3c(O)cc(O)cc3o2)cc1` [ACACETIN] as the compound, how does the MIC read?
A: 282 µM (≈ 80.1 µg/mL)

Q: For `CC(C)c1ccc2c(c1)C(=O)C[C@H]1C(C)(C)CCC[C@]21C`, which MIC is on record?
A: > 300 µM

Q: Which MIC does the source give for `COc1ccc(-c2oc3cc(OC)c(OC)c(O)c3c(=O)c2OC)cc1OC` [ARTEMETIN] here?
A: 186 µM (≈ 72.1 µg/mL)

Q: For `C=C(C)[C@@H]1CCc2cc(C(C)C)ccc2[C@@]1(C)CCC(=O)OC`, which MIC is on record?
A: 153 µM (≈ 48.1 µg/mL)

Q: Which MIC does the source give for `CC(C)=CCC/C(C)=C/CC/C(C)=C/CC/C=C(\C)CC/C=C(\C)CCC=C(C)C` [SQUALENE] here?
A: 122 µM (≈ 50.1 µg/mL)
